One block for each compound: values may come before it.
Key:
[1] = system: A549, MCF-7, MDA-MB-231 and MDA-MB-468; assay: MTT growth inhibition, average of four cancer cell lines; format: cell-based; settings: read-out: GI50 Average
Outline: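 Each of the four lines, grown in DMEM with 10% FBS at 37 °C and 5% CO2, was incubated with the test compound for 72 h, and growth was read by MTT absorbance at 570 nm. Percent growth was 100 × (treated − time-0)/(medium control − time-0). GI50 came from non-linear regression of the growth–concentration curve, and the four mean GI50s were averaged. Single experiments were run in duplicate where no SD is given.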

Bcl-2 [2] = assay: qRT-PCR of bcl-2 transcript in A549 cells; format: cell-based; settings: 4 h
Outline: (§1)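 Exponentially growing A549 cells were treated in duplicate for 4 h. Total RNA was extracted and DNase-treated at 37 °C for 30 min, then cDNA was made with random primers. Transcripts were quantified by SYBR Green qPCR, normalised to HPRT, using the 2−ΔΔCt method. One-way ANOVA was used.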

p21 [3] = assay: Western blot of p21 in A549 cells; format: cell-based; settings: all concentrations tested, 48 h
Outline: (§2)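 Exponentially growing A549 cells were treated with different test compound concentrations for 48 h and washed twice in cold PBS (pH 7.4). They were lysed in NP-40 buffer (50 mM Tris-HCl pH 8.0, 5 mM EDTA, 150 mM NaCl, 1 mM DTT, 0.5% NP-40) containing 8 M urea. Equal protein was run on 10% SDS-PAGE, transferred to PVDF and probed with specific antibodies, using GAPDH as the loading control.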

[4] = system: human foreskin fibroblast (HFF) cells; assay: HFF growth inhibition, trypan blue exclusion assay; format: cell-based; settings: 48 h
Outline: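 HFF cells were maintained in DMEM with 10% FBS and penicillin/streptomycin at 37 °C under 5% CO2. Cells were treated with increasing test compound concentrations in triplicate for 48 h, and live cells were counted by trypan blue exclusion.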

A549 cells = assay: Annexin-V/PI flow cytometry apoptosis assay; format: cell-based; settings: 10 µM, 48 h, vehicle […]
[5] = system: VP16-CREB-mediated gene transcription; settings: cited from earlier work
NCI-60 cancer cell panel = assay: NCI-60 cancer cell panel; format: cell-based; settings: Fig. S1
[6] = system: p53-mediated gene transcription; assay: p53 transcription reporter assay; format: cell-based; settings: transcription reporter assay (Fig. S2)
VEGF [7] = assay: qRT-PCR of VEGF transcript in A549 cells; format: cell-based; settings: 4 h
Outline: as §1

p21 [8] = assay: qRT-PCR of p21 transcript in A549 cells; format: cell-based; settings: 4 h
Outline: as §1

Bcl-2 [9] = assay: Western blot of Bcl-2 in A549 cells; format: cell-based; settings: increasing concentrations, 48 h
Outline: as §2

[10] = system: normal human mammary epithelial cells (HMEC); assay: HMEC growth inhibition, trypan blue exclusion assay; format: cell-based; settings: 10 µM and lower, 48 h
Outline: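 Proliferating normal HMEC were cultured routinely in MEGM complete medium with penicillin/streptomycin at 37 °C under 5% CO2. On the day of treatment the medium was changed to DMEM with 10% FBS. Cells were exposed to various test compound concentrations in triplicate for 48 h, then live cells were counted by trypan blue exclusion. One-way ANOVA was used.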

[11] = system: MCF-7 cells expressing VP16-CREB; assay: MTT assay in MCF-7 cells expressing VP16-CREB versus parental MCF-7; format: cell-based; settings: 48 h
Outline: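 MCF-7 cells were lipofected with a plasmid encoding Flag-tagged VP16-CREB. From 2 days post-transfection they were selected in 2 mg/mL G418 until a stable colony formed, and expression was checked by anti-FLAG blot. The stable line and parental MCF-7 were treated in triplicate for 48 h, and live cells were quantified by MTT. Student's t-test was used.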

[12] = system: poly (ADP-ribose) polymerase (PARP); assay: Western blot of PARP cleavage in A549 cells; format: cell-based; settings: 48 h
Outline: as §2

VEGF [13] = assay: VEGF ELISA assay of A549 culture media; format: cell-based; settings: A549 cells, 24 h
Outline: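 A549 cells were treated in duplicate with the indicated test compound concentrations for 24 h. VEGF in the culture medium was measured by ELISA and normalised to medium protein concentration. One-way ANOVA was used.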

[14] = system: CREB-mediated gene transcription in HEK 293T cells; settings: cited from earlier work
KIX–KID interaction = KIX–KID interaction (Homo sapiens, UniProt Q92793); settings: cited from earlier work
Chain of KIX–KID interaction (Q92793 587-666 limits assumed): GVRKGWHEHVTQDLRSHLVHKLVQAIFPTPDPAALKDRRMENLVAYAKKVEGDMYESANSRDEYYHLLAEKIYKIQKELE

SMILES: O=C(Nc1ccccc1Cl)c1cc2ccccc2cc1O [Compound 1c, N-(2-Chlorophenyl)-3-hydroxy-2-naphthamide]
GI50 [1]: 7.73 µM

SMILES: CN(C(=O)c1cc2ccccc2cc1O)c1ccc(Cl)cc1 [Compound 11]
inhibition of CREB's activity [14]: did not inhibit | inhibition of KIX–KID interaction (KIX–KID interaction): did not inhibit | sensitivity of MCF-7 cells expressing VP16-CREB compared to parental MCF-7 cells [11]: equally effective

SMILES: O=C(Nc1ccc(F)c(Cl)c1)c1cc2ccccc2cc1O [Compound 1l, N-(3-Chloro-4-fluorophenyl)-3-hydroxy-2-naphthamide]
GI50 [1]: 3.39 µM

SMILES: O=C(Nc1ccccn1)c1cc2ccccc2cc1O [Compound 10a, 3-Hydroxy-N-(pyridin-2-yl)-2-naphthamide]
GI50 [1]: 33 µM

SMILES: COc1ccc(NC(=O)c2cc3ccccc3cc2O)cc1 [Compound 1j, 3-Hydroxy-N-(4-methoxyphenyl)-2-naphthamide]
GI50 [1]: 61.7 µM

SMILES: O=C(Nc1ccc(F)cc1)c1cc2ccccc2cc1O [Compound 1d, N-(4-Fluorophenyl)-3-hydroxy-2-naphthamide]
GI50 [1]: 6.29 µM

SMILES: O=C(Nc1cccc(Cl)c1)c1cc2ccccc2cc1O [Compound 1b, N-(3-Chlorophenyl)-3-hydroxy-2-naphthamide]
GI50 [1]: 3.4 µM

Continued, in another order:

GI50 [1]: 5.35 µM
SMILES: O=C(Nc1ccc(F)c(F)c1)c1cc2ccccc2cc1O [Compound 1k, N-(3,4-Difluorophenyl)-3-hydroxy-2-naphthamide]

GI50 [1]: 2.38 µM
SMILES: O=C(Nc1ccc(Cl)cc1)c1cc2ccccc2cc1O [Compound 1a, naphthol AS-E]
transcript level of bcl-2 (Bcl-2 [2]): decreased | expression of p21 protein (p21 [3]): unchanged | toxicity to HFF cells (number of live cells) [4]: did not observe significant toxicity | cells undergoing apoptosis (annexin+/PI−) (A549 cells): Up to 19.4% | inhibition of VP16-CREB-mediated gene transcription [5]: did not inhibit | growth inhibition in NCI-60 panel (NCI-60 cancer cell panel): inhibited the growth of most of the cancer cells | inhibition of p53-mediated gene transcription [6]: not inhibited | transcript level of VEGF (VEGF [7]): decreased | transcript level of p21 (p21 [8]): essentially unchanged | expression level of Bcl-2 protein (Bcl-2 [9]): decreased | toxicity to HMEC (number of live cells) [10]: little or no toxicity | sensitivity of MCF-7 cells expressing VP16-CREB compared to parental MCF-7 cells [11]: more resistant | cleavage of PARP [12]: observed | expression of VEGF in culture media (VEGF [13]): down-regulated

GI50 [1]: > 47.2 µM
SMILES: O=C(Nc1cnccn1)c1cc2ccccc2cc1O [Compound 10c, 3-Hydroxy-N-(pyrazin-2-yl)-2-naphthamide]

GI50 [1]: > 50.8 µM
SMILES: O=C(Nc1ccc(O)cc1)c1cc2ccccc2cc1O [Compound 1h, 3-Hydroxy-N-(4-hydroxyphenyl)-2-naphthamide]

GI50 [1]: 33.8 µM
SMILES: O=C(Nc1ccc(C(F)(F)F)cc1)c1cc2ccccc2cc1O [Compound 1i, 3-Hydroxy-N-(4-trifluoromethylphenyl)-2-naphthamide]

GI50 [1]: 5.59 µM
SMILES: O=C(Nc1ccc(Br)cc1)c1cc2ccccc2cc1O [Compound 1e, N-(4-Bromophenyl)-3-hydroxy-2-naphthamide]

GI50 [1]: 6.52 µM
SMILES: O=C(Nc1ccc(I)cc1)c1cc2ccccc2cc1O [Compound 1f, 3-Hydroxy-N-(4-iodophenyl)-2-naphthamide]

GI50 [1]: > 59.1 µM
SMILES: Nc1ccc(NC(=O)c2cc3ccccc3cc2O)cc1 [Compound 1g, N-(4-Aminophenyl)-3-hydroxy-2-naphthamide]

GI50 [1]: 34.9 µM
SMILES: O=C(Nc1ccncc1)c1cc2ccccc2cc1O [Compound 10b, 3-Hydroxy-N-(pyridin-4-yl)-2-naphthamide]
